Where two headings read alike, the source gives them in different places.
Legend:
ALKBH3 [1] = molecular target: T1, ALKBH3 (Homo sapiens, UniProt Q96Q83); experiment: Demethylation assay by direct detection of formaldehyde; assay type: biochemical; details: ferrozine 1 mM or succinate 5 mM; ALKBH3 0.2 μM, RAD51C 4.0 μM
T1 sequence (Q96Q83 1-286): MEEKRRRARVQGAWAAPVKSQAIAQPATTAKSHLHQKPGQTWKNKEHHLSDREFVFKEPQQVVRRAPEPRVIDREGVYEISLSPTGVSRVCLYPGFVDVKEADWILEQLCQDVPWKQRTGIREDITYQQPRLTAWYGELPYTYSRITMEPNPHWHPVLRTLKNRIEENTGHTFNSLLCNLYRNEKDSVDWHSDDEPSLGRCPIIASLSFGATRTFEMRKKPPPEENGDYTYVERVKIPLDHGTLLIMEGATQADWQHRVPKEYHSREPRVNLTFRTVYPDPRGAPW

ALKBH3 [2] = molecular target: T1, ALKBH3; experiment: Isothermal titration calorimetry; assay type: binding; details: ITC, 25°C; 1 mM peptide into 15 μM ALKBH3
ALKBH3 [3] = molecular target: T1, ALKBH3; experiment: Yeast two-hybrid with ALKBH3; assay type: binding; details: strain pJ69-4A; growth on dropout plates and lacZ reporter
How it was run: (§1)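 Full-length ALKBH2 or ALKBH3 fused to Gal4 binding domain (pGBKT7) was co-transformed with Gal4 activation domain (pACT2) fusions of RAD51, RAD51B, RAD51C, RAD51D, XRCC2 or XRCC3, or empty vectors. Transformants were selected on SD -Leu -Trp plates at 30°C for 2–3 days, then spotted on -His (triple) or -His -Ade (quadruple) dropout plates. lacZ was scored qualitatively by X-gal filter assay.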

ALKBH2 = experiment: Yeast two-hybrid with ALKBH2; assay type: binding, human; details: strain pJ69-4A; growth on dropout plates and lacZ reporter
How it was run: as §1

RAD51C = experiment: Yeast two-hybrid of ALKBH3 fragments with RAD51C; assay type: binding, human; details: ALKBH3 fragments (pGBKT7) with pACT2-RAD51C
How it was run: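 Yeast co-transformed with Gal4 binding-domain (pGBKT7) and activation-domain constructs were plated on SD −Leu −Trp at 30°C for 2–3 days. HIS and ADE2 reporters were scored by spotting onto −Leu −Trp −His or −Leu −Trp −His −Ade plates. lacZ was checked qualitatively by X-gal filter assay.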

[4] = molecular target: T2, ALKBH3 protein (recombinant, used for ITC) (human, UniProt Q96Q83 1-286); experiment: ITC
T2 sequence (looked up): T1 sequence (Q96Q83 1-286)

[5] = molecular target: T3, His-tagged RAD51C (HIS-RAD51C) (human, UniProt O43502 1-376); experiment: pull-down
T3 sequence (looked up): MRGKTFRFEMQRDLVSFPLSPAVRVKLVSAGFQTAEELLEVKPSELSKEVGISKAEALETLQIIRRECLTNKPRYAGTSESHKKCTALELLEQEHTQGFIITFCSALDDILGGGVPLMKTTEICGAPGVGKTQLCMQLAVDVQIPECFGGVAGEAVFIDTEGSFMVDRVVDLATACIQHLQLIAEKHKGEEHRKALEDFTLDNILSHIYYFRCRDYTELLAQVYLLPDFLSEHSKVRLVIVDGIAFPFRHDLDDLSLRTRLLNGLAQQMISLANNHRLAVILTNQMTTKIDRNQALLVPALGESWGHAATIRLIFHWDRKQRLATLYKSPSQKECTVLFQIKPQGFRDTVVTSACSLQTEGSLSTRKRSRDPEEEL

ALKBH3 [6] = molecular target: T1, ALKBH3; details: ssDNA substrate; cited from earlier work
ALKBH3 [7] = molecular target: T1, ALKBH3; experiment: Steady-state; assay type: biochemical; details: 3′-tailed DNA 0.6–9.6 μM, ALKBH3 0.2 μM, RAD51C or RAD51CΔ42–52 4 μM, FDH-coupled

For `O=C(O)CCC(=O)O` [succinate, reference compound], the “inhibition of ALKBH3 with RAD51C present” value (ALKBH3 [1]) was “presence of RAD51C could not alleviate the inhibitory effect of ferrozine and succinate”.

With `O=S(=O)([O-])c1ccc(-c2nnc(-c3ccccn3)nc2-c2ccc(S(=O)(=O)[O-])cc2)cc1.[Na+].[Na+]` [ferrozine, reference compound] the “inhibition of ALKBH3 with RAD51C present” value (ALKBH3 [1]) was “presence of RAD51C could not alleviate the inhibitory effect of ferrozine and succinate”.

In the case of QTAEELLEV [p33–41], the “binding to ALKBH3” value (ALKBH3 [2]) is reported as “failed to bind ALKBH3 under these conditions”.

For RAD51: human recombinase RAD51, the “yeast two-hybrid interaction with ALKBH3” value (ALKBH3 [3]) was “not with RAD51” and the “yeast two-hybrid interaction with ALKBH2” value (ALKBH2) was “could not detect any interaction”.

B1: RAD51CΔ1–18 (protein)
chain: LSPAVRVKLVSAGFQTAEELLEVKPSELSKEVGISKAEALETLQIIRRECLTNKPRYAGTSESHKKCTALELLEQEHTQGFIITFCSALDDILGGGVPLMKTTEICGAPGVGKTQLCMQLAVDVQIPECFGGVAGEAVFIDTEGSFMVDRVVDLATACIQHLQLIAEKHKGEEHRKALEDFTLDNILSHIYYFRCRDYTELLAQVYLLPDFLSEHSKVRLVIVDGIAFPFRHDLDDLSLRTRLLNGLAQQMISLANNHRLAVILTNQMTTKIDRNQALLVPALGESWGHAATIRLIFHWDRKQRLATLYKSPSQKECTVLFQIKPQGFRDTVVTSACSLQTEGSLSTRKRSRDPEEEL
modifications: left off: Gal4 activation domain, end not stated, kept
For B1, the “yeast two-hybrid interaction with ALKBH3” value (ALKBH3 [3]) was “remained unaffected”.

B2: ALKBH3 (amino acids 175–286): C-terminal segment of ALKBH3 (protein)
chain: SLLCNLYRNEKDSVDWHSDDEPSLGRCPIIASLSFGATRTFEMRKKPPPEENGDYTYVERVKIPLDHGTLLIMEGATQADWQHRVPKEYHSREPRVNLTFRTVYPDPRGAPW
modifications: left off: Gal4 DNA-binding domain, end not stated, kept
For B2, the “yeast two-hybrid interaction with RAD51C” value (RAD51C) was “interacted with RAD51C”.

B3: ΔNTD: remaining amino acid residues (67–376) of RAD51C (protein)
chain: ECLTNKPRYAGTSESHKKCTALELLEQEHTQGFIITFCSALDDILGGGVPLMKTTEICGAPGVGKTQLCMQLAVDVQIPECFGGVAGEAVFIDTEGSFMVDRVVDLATACIQHLQLIAEKHKGEEHRKALEDFTLDNILSHIYYFRCRDYTELLAQVYLLPDFLSEHSKVRLVIVDGIAFPFRHDLDDLSLRTRLLNGLAQQMISLANNHRLAVILTNQMTTKIDRNQALLVPALGESWGHAATIRLIFHWDRKQRLATLYKSPSQKECTVLFQIKPQGFRDTVVTSACSLQTEGSLSTRKRSRDPEEEL
modifications: left off: Gal4 activation domain, end not stated, kept
For B3, the “yeast two-hybrid interaction with ALKBH3” value (ALKBH3 [3]) was “completely abrogated the interaction”.

B4: RAD51CΔ19–32 (protein)
chain: MRGKTFRFEMQRDLVSFPQTAEELLEVKPSELSKEVGISKAEALETLQIIRRECLTNKPRYAGTSESHKKCTALELLEQEHTQGFIITFCSALDDILGGGVPLMKTTEICGAPGVGKTQLCMQLAVDVQIPECFGGVAGEAVFIDTEGSFMVDRVVDLATACIQHLQLIAEKHKGEEHRKALEDFTLDNILSHIYYFRCRDYTELLAQVYLLPDFLSEHSKVRLVIVDGIAFPFRHDLDDLSLRTRLLNGLAQQMISLANNHRLAVILTNQMTTKIDRNQALLVPALGESWGHAATIRLIFHWDRKQRLATLYKSPSQKECTVLFQIKPQGFRDTVVTSACSLQTEGSLSTRKRSRDPEEEL
modifications: left off: Gal4 activation domain, end not stated, kept
With B4 the “yeast two-hybrid interaction with ALKBH3” value (ALKBH3 [3]) was “remained unaffected”.

B5: RAD51C-NTD: NTD consisting of 1–66 amino acid residues (protein)
chain: MRGKTFRFEMQRDLVSFPLSPAVRVKLVSAGFQTAEELLEVKPSELSKEVGISKAEALETLQIIRR
modifications: left off: Gal4 activation domain, end not stated, kept
With B5 the “yeast two-hybrid interaction with ALKBH3” value (ALKBH3 [3]) was “robust interaction”.

B6: RAD51CΔ53–66 (protein)
chain: MRGKTFRFEMQRDLVSFPLSPAVRVKLVSAGFQTAEELLEVKPSELSKEVGIECLTNKPRYAGTSESHKKCTALELLEQEHTQGFIITFCSALDDILGGGVPLMKTTEICGAPGVGKTQLCMQLAVDVQIPECFGGVAGEAVFIDTEGSFMVDRVVDLATACIQHLQLIAEKHKGEEHRKALEDFTLDNILSHIYYFRCRDYTELLAQVYLLPDFLSEHSKVRLVIVDGIAFPFRHDLDDLSLRTRLLNGLAQQMISLANNHRLAVILTNQMTTKIDRNQALLVPALGESWGHAATIRLIFHWDRKQRLATLYKSPSQKECTVLFQIKPQGFRDTVVTSACSLQTEGSLSTRKRSRDPEEEL
modifications: left off: Gal4 activation domain, end not stated, kept
With B6 the “yeast two-hybrid interaction with ALKBH3” value (ALKBH3 [3]) was “remained unaffected”.

For KPSELSKEVGI [synthetic peptide p42–52 of RAD51C], the Kd [4] was 4 µM and the “stoichiometry N” value [4] was 1.

B7: RAD51CΔ33–41 (protein)
chain: MRGKTFRFEMQRDLVSFPLSPAVRVKLVSAGFKPSELSKEVGISKAEALETLQIIRRECLTNKPRYAGTSESHKKCTALELLEQEHTQGFIITFCSALDDILGGGVPLMKTTEICGAPGVGKTQLCMQLAVDVQIPECFGGVAGEAVFIDTEGSFMVDRVVDLATACIQHLQLIAEKHKGEEHRKALEDFTLDNILSHIYYFRCRDYTELLAQVYLLPDFLSEHSKVRLVIVDGIAFPFRHDLDDLSLRTRLLNGLAQQMISLANNHRLAVILTNQMTTKIDRNQALLVPALGESWGHAATIRLIFHWDRKQRLATLYKSPSQKECTVLFQIKPQGFRDTVVTSACSLQTEGSLSTRKRSRDPEEEL
modifications: left off: Gal4 activation domain, end not stated, kept
With B7 the “yeast two-hybrid interaction with ALKBH3” value (ALKBH3 [3]) was “partially affected”.

B8: GST-ALKBH3 fusion protein (natural protein, human, UniProt Q96Q83 1-286, looked up)
chain: T1 sequence (Q96Q83 1-286)
B8: binds [5].

B9: ALKBH3: human oxidative demethylase ALKBH3, tag-less recombinant (protein)
chain: T1 sequence (Q96Q83 1-286)
modifications: left off: Gal4 DNA-binding domain, end not stated, kept
In the case of B9, the Km (ALKBH3 [6]) is listed as 1.9 µM, the kcat/KM (ALKBH3 [6]) is listed as 14500 M⁻¹ s⁻¹ and the Km (ALKBH3 [7]) is listed as 1.4 µM.

From article PMC7145530 (Nucleic Acids Research, 2019)
